# TAAR1 antagonist: antagonists of human TAAR1; Q96RJ0; CHO RD-HGA16 TAAR1, Fluo-8 calcium fluorescence, antagonist; inhibition, % at 3 µM; actives 1.5% (n = 360,000);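 active means inhibition above a per-plate cutoff, the mean inhibition of test compounds on that plate plus 3 SD, cut at about 49% in these data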;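 further: 0% = DMSO plus EC80 beta-PEA response and 100% = DMSO alone without agonist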
# Target sequence (Q96RJ0 whole entry, looked up): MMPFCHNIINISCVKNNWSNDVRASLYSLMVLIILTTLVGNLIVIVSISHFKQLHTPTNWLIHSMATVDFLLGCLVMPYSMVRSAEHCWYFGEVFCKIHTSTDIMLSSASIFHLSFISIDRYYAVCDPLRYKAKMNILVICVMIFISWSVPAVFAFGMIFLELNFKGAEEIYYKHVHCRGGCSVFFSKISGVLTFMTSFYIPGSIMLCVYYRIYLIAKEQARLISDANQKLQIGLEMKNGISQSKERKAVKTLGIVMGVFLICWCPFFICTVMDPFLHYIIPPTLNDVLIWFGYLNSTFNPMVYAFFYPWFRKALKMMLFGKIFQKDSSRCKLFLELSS
#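 Test system: CHO RD-HGA16 cells bearing hTAAR1 | Reagent: β-PEA, EC80 | Compound dosing: 3 µM, single point | Schedule: Dye loading 75 min at 37 °C, then 30 min room temperature | Signal: Calcium fluorescence with Fluo-8 | Evaluation: Percent inhibition of PEA-evoked calcium signal, max/basal emission ratio | Control set: DMSO-only wells and EC80 β-PEA-stimulated wells | Repeats: Singlicate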
# TAAR1 agonist: agonists of human TAAR1; CHO RD-HGA16 TAAR1, Fluo-8 calcium fluorescence; vehicle wells 0%, saturating PEA agonist 100%; activation, % at 3 µM; actives 0.99% (n = 360,000); AID 624467;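 active means activation above the mean activation of all test compounds in the run plus 3 SD, cut at about 38% in these data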
#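 Benchmarks: low control DMSO, high control PEA (EC100); System: CHO RD-HGA16 cells carrying human TAAR1 plus Gα16; Detection: Fluo-8 fluorescence, 5 s baseline then 140 s kinetic read; Schedule: 17-24 h plating, Fluo-8 75 min 37 °C, 30 min RT; Read-out basis: % activation from peak over basal fluorescence ratio, DMSO-to-PEA scaled.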
# CHO parental Ca: counter-screen for OX1R antagonists: effect in parental CHO cells; inhibition, % at 5.6 µM; actives 0.63% (n = 330,000); parental CHO-K1, ATP-induced calcium, Fluo-8 fluorescence;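 active means inhibition above that plate's mean sample inhibition plus 3 SD, cut at about 26% in these data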;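 further: 0% = ATP-challenged DMSO wells and 100% = DMSO wells without ATP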
#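 test system = CHO parental line | reagent = ATP stimulus | measured by = intracellular calcium via Fluo-8 no-wash fluorescent dye | control set = ATP and no-ATP DMSO wells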
# OX1R antag-1: antagonists of human orexin 1 receptor; CHO/OX1R cells, Fluo-8 calcium fluorescence, orexin A; inhibition, % at 5 µM; actives 0.43% (n = 330,000); AID 434989;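 active means inhibition above its plate's threshold, mean inhibition of all tested compounds on the plate plus 3 SD, cut at about 37% in these data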;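 further: 0% = orexin A challenge wells and 100% = SB-334867-A antagonist wells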
# Target sequence (O43613 whole entry, looked up): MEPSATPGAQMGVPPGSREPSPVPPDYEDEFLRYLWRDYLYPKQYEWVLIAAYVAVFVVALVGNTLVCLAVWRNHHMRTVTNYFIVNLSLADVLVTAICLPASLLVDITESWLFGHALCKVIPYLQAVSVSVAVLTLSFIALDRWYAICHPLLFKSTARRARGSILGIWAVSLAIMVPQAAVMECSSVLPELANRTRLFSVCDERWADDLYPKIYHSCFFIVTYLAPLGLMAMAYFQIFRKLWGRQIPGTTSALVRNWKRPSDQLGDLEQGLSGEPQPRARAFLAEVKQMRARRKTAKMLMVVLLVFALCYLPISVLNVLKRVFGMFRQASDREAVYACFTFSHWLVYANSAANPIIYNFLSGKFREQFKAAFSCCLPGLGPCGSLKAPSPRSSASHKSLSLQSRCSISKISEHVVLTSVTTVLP
# GPR7 antag: antagonists of human GPR7 (neuropeptides B/W receptor 1); P48145; actives 1.1% (n = 290,000); inhibition, % at 4.4 µM; GPR7-expressing cells, fluorescence antagonist assay; in the data active means inhibition above about 16%, passing the limit was not always enough;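 further: cells stimulated with the agonist NPW; 0% = agonist with vehicle and 100% = vehicle without agonist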
# OX1R antag-2: blocks the human orexin 1 receptor. OX1R-expressing cells, FRET antagonist read-out. inhibition, % at 6.6 µM. actives 1.8% (n = 330,000); in the data active means inhibition mostly above about 38%, no sharp cut-off; inactive means mostly below about 40%;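 further: 0% = agonist challenge alone and 100% = reference antagonist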
# TAAR1 nonsel count: nonselective antagonist in TAAR1 antagonist counter-screen; AID 651780; counterscreen cell line, calcium fluorescence, antagonist mode; inhibition, % at 3 µM; actives 77% (n = 2,400); shares compounds with TAAR1 antagonist; in the data active means inhibition above about 22%;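 further: CHO-Ga16 host cells stimulated with ATP at an EC80 level; 0% = agonist EC80 plus vehicle and 100% = vehicle without agonist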
# TAAR1 ant conf: confirmation of human TAAR1 antagonists; actives 40% (n = 2,400); TAAR1-expressing cells, fluorescence antagonist read-out; shares compounds with TAAR1 antagonist; inhibition, % at 3 µM; in the data active means inhibition above about 49%;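 further: CHO-Ga16 host cells challenged with agonist PEA near its EC80; 0% = agonist at EC80 plus vehicle and 100% = vehicle with no agonist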
# Ga16 ag counter-1: nonselective Ga16 agonism, counter-screen | shares compounds with TAAR1 antagonist | Ga16-expressing cells, calcium fluorescence, agonist counterscreen | activation, % at 3 µM | actives 18% (n = 2,400) | AID 651953; in the data active means activation above about 12%;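 further: 0% = vehicle wells and 100% = saturating stimulus response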
# TAAR1 ag counter: counter-screen for human TAAR1 antagonists: TAAR1 agonists; actives 2% (n = 2,400); AID 651955; shares compounds with TAAR1 antagonist; hTAAR1 cell line, fluorescence activation, agonist mode; activation, % at 3 µM; in the data active means activation above about 37%;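 further: CHO cells stably expressing TAAR1 with calcium dye readout; 0% = DMSO vehicle and 100% = full agonist response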
# TAAR1 ag conf: human TAAR1 agonism, confirmed. CHO RD-HGA16 TAAR1, Fluo-8 calcium fluorescence; scaled: DMSO 0%, maximal phenethylamine 100%. shares compounds with TAAR1 agonist. activation, % at 3 µM. actives 82% (n = 2,400);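 active means activation above a cutoff set at the run's mean compound activation plus 3 SD, cut at about 39% in these data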
# Ga16 ag counter-2: nonselective agonism, TAAR1 counter-screen. CHO-Ga16 parental, Fluo-8 calcium fluorescence; normalized to maximal ATP response, DMSO zero. shares compounds with TAAR1 agonist. AID 651787. actives 50% (n = 2,400). activation, % at 3 µM;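 active means activation above the run cutoff, the mean activation over all tested wells plus 3 SD, cut at about 12% in these data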;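 further: 0% = DMSO wells and 100% = maximal ATP response on the peak over basal ratio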
# TAAR1 desensitize: counter-screen for human TAAR1 agonists: agonists that desensitize TAAR1. CHO RD-HGA16 hTAAR1, Fluo-8 calcium, beta-PEA response inhibition. shares compounds with TAAR1 agonist. inhibition, % at 3 µM. AID 651951. actives 46% (n = 2,400);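 active means inhibition above the run cutoff, the mean inhibition of all test compounds plus 3 SD, cut at about 49% in these data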;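 further: beta-PEA stimulus applied at its EC80; loss of beta-PEA calcium signal after compound pretreatment read as receptor desensitization; 0% = DMSO with beta-PEA at EC80 and 100% = DMSO alone without agonist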
# Ga16 antag count: nonselective Ga16 antagonism, counter-screen. inhibition, % at 3 µM. actives 39% (n = 2,400). CHO-Ga16 ATP-induced calcium, Fluo-8 fluorescence. AID 651952. shares compounds with TAAR1 agonist;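 active means inhibition above the plate's mean compound inhibition plus 3 SD, computed per plate, cut at about 22% in these data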;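 further: 0% = EC80 ATP with DMSO and 100% = DMSO wells without ATP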
# An asterisk follows results filed as active; / = not tested or not shown. Rows were chosen to be rich in hits. Some 4.5% of all compounds tested hit in one or more screens of this group.
SMILES,TAAR1 antagonist,TAAR1 agonist,CHO parental Ca,OX1R antag-1,GPR7 antag,OX1R antag-2,TAAR1 ag conf,Ga16 ag counter-2,TAAR1 desensitize,Ga16 antag count,others
CCCCn1nnnc1C(c1cccc(OC)c1OC)N1CCC2(CC1)C(=O)NCN2c1ccccc1 (configuration not stated),42,9,/,/,/,/,/,/,/,/,
CN(C)C(Cc1ccccc1)C(=O)c1ccccc1 (configuration not stated),-12,6,-21,-12,-5,12,/,/,/,/,
Cc1ccc(CNCCc2ccc(F)cc2)s1,-17,29,-15,-18,-12,-8,/,/,/,/,
CCOP(=O)(NC(C)C)Oc1ccc(SC)c(C)c1 (configuration not stated),-12,2,/,/,/,/,/,/,/,/,
COC1CC=C2CCN3CCC4=C(CC(=O)OC4)C23C1 (configuration not stated),-14,2,/,/,/,/,/,/,/,/,
OC(CNC1CCCCC1)C(F)(F)F (configuration not stated),5,9,12,-12,-3,-1,/,/,/,/,
COC(=O)N1Cc2ccccc2-n2nncc2C1,15,2,/,/,/,/,/,/,/,/,
CSCCC(c1nnnn1C1CCCCC1)N1CCC2(CC1)C(=O)NCN2c1ccccc1 (configuration not stated),-6,2,/,/,/,/,/,/,/,/,
CSc1ccc(CNC(C)C(O)c2ccccc2)cc1 (configuration not stated),-4,3,-14,-27,-7,16,/,/,/,/,
Fc1ccc(CCNCc2ccccc2Cl)cc1,-18,64*,-15,-14,-9,7,62*,8,24,6,
COC(=O)C1=C(c2ccc(F)cc2OCc2ccccc2)C[C@@H]2CC[C@H]1N2C(=O)NCc1ccc([N+](=O)[O-])cc1,58*,6,-29,-9,/,9,/,/,/,/,TAAR1 nonsel count=27*;TAAR1 ant conf=33;Ga16 ag counter-1=2;TAAR1 ag counter=-3
CNC(C)Cc1ccccc1 (configuration not stated),66*,63*,-11,-4,/,2,94*,19*,83*,9,
COc1cccc(C)c1NC1=NCCO1,61*,87*,/,/,/,/,92*,1,87*,-3,
COc1ccc(C(=O)C2CN(C)CC2c2ccc(Cl)cc2)cc1 (configuration not stated),-7,12,-21,-26,4,12,/,/,/,/,
COc1cc(/C=C/[N+](=O)[O-])ccc1OC(=O)c1cccnc1,24,56*,/,/,-4,/,87*,62*,67*,60*,
CCCC1(CC(C)CC)C(=O)NC(=O)NC1=O (configuration not stated),4,51*,/,/,/,/,78*,0,25,10,
COc1cccc(C(=O)C2CN(C)CC2c2ccc(Cl)cc2)c1 (configuration not stated),0,4,-10,-13,16,19,/,/,/,/,
COc1ccc(CCNCc2ccncc2)cc1,0,46*,-17,-17,2,12,67*,3,28,5,
O=C1NC(=O)N(c2ccc(Cl)cc2)C(=O)/C1=C\c1ccc(Sc2nc3ccccc3[nH]2)o1,34,60*,19,4,-3,17,6,7,17,20,
CN1CC(C(=O)c2ccc(Cl)cc2)C(c2ccccc2F)C1 (configuration not stated),-8,45*,-26,-18,3,4,74*,5,34,13,
CC1OC(NCCc2ccccc2)C(O)C(O)C1O (configuration not stated),/,/,-7,-13,5,8,/,0,/,2,
CCOc1cc2c(cc1OCC)-n1cccc1C(c1ccc(OC)cc1)NC2 (configuration not stated),2,22,0,-22,29,10,/,/,/,/,
COc1cc2c(cc1/C=C/[N+](=O)[O-])OCO2,-17,0,/,/,-3,/,/,/,/,/,
O=C1NC(=O)C(=Cc2ccc(Sc3ccccc3)o2)C(=O)N1,12,21,-5,-15,-6,6,/,/,/,/,
Cn1cccc1CNCCc1ccc(F)cc1,32,49*,-11,-24,-3,11,82*,9,54*,7,
SMILES,TAAR1 antagonist,TAAR1 agonist,CHO parental Ca,OX1R antag-1,GPR7 antag,OX1R antag-2,TAAR1 ag conf,Ga16 ag counter-2,TAAR1 desensitize,Ga16 antag count,others
O=C1NCN(c2ccccc2)C12CCN(C(c1cccc3ccccc13)c1nnnn1C1CCCC1)CC2 (configuration not stated),-14,3,/,/,/,/,/,/,/,/,
O=C(Nc1ccc(Cl)cc1)O/N=C(\c1ccccc1)c1ccccn1,26,16,-1,11,-11,10,/,/,/,/,
N[C@H](CO)Cc1ccccc1,14,52*,/,/,/,/,74*,1,37,9,
CN1CC(C(=O)c2ccccc2)C(c2ccccc2)C1 (configuration not stated),-31,55*,-12,-33,-5,13,76*,3,28,7,
COC(=O)C1=C(c2ccccc2OCc2ccccc2)C[C@@H]2CC[C@H]1N2C(=O)NCc1ccc(F)cc1,38,2,-35,14,/,22,/,/,/,/,
CC1(C)OC(c2ccccc2)=C/C(=C/C=C2C(=O)NC(=O)NC2=O)O1,70*,98*,6,22,-15,25,10,21*,31,33*,
CNc1ccc2oc(C[C@H]3O[C@@]4(CC[C@H]3C)O[C@H]([C@H](C)C(=O)c3ccc[nH]3)[C@H](C)C[C@H]4C)nc2c1C(=O)O,106*,198*,59*,67*,/,20,184*,146*,107*,101*,
